The text below walks through data of ChEMBL document CHEMBL1136953, “Design, synthesis, and evaluation of N-acyl modified sialic acids as inhibitors of adenoviruses causing epidemic keratoconjunctivitis” (J Med Chem, 2009).

Each structure is given as a SMILES string. The source made the active and inactive calls. The rule behind the calls is not given here.

Assay [1] has as its system Human adenovirus D37. In words: Inhibition of [35S]labeled Human adenovirus type 37 virions binding to human corneal epithelial cells by liquid scintillation counting. It is filed as functional, organism-based. To be noted: Cornea, Epithelial cell. The method in brief:
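³⁵S-labeled Ad37 virions preincubated with ligand before being added to HCE cells. After incubation, unbound virions washed away and cell-associated radioactivity measured. Each run used a duplicate dilution series (2, 4, 8 and 16 mM), averaged from duplicates. Experiment repeated three times; large variation allowed only a rough activity estimate.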

Assay [2] has as its system Human adenovirus D37. Put plainly: Antiviral activity against Human adenovirus type 37 virions assessed as inhibition of viral infection in human corneal epithelial cells preincubated for 1 hr. In kind it is functional, organism-based. Particulars: Cornea, Epithelial cell. In short, it runs like this: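 Unlabeled Ad37 virions preincubated with a dilution series of ligand, then incubated with HCE cells. Unbound virions washed off; cell-associated virions allowed to infect. Infected cells stained with rabbit polyclonal anti-Ad37 serum and FITC-conjugated swine anti-rabbit IgG, then counted as fluorescent focus units under an immunofluorescence microscope. Duplicates within one experiment; experiment repeated twice.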

In the case of `CO[C@@]1(C(=O)O)C[C@H](O)[C@@H](NC(=O)OC(C)(C)C)[C@H]([C@H](O)[C@H](O)CO)O1`, the outcome in assay [1] was inactive. With `COC(=O)N[C@H]1[C@H]([C@H](O)[C@H](O)CO)O[C@](OC)(C(=O)O)C[C@@H]1O`, the Activity result in assay [2] was “Dose-dependent effect”. Further, in assay [1], the result was Active. Take `CCCCC(=O)N[C@H]1[C@H]([C@H](O)[C@H](O)CO)O[C@](OC)(C(=O)O)C[C@@H]1O`: the result in assay [1] was inactive. `CNC(=O)N[C@H]1[C@H]([C@H](O)[C@H](O)CO)O[C@](OC)(C(=O)O)C[C@@H]1O`: in assay [1], the result was inactive. Consider `O=C(CO)N[C@H]1[C@H]([C@H](O)[C@H](O)CO)O[C@](O)(C(=O)O)C[C@@H]1O`, for which the outcome in assay [1] was inactive. Regarding `CO[C@@]1(C(=O)O)C[C@H](O)[C@@H](NC(=O)C(C)C)[C@H]([C@H](O)[C@H](O)CO)O1`, the result in assay [2] and in assay [1] was inactive.

Take `CCC(=O)N[C@H]1[C@H]([C@H](O)[C@H](O)CO)O[C@](OC)(C(=O)O)C[C@@H]1O`: the Activity entry in assay [2] was “Dose-dependent effect”. In assay [1], the result was Active.

As for `CO[C@@]1(C(=O)O)C[C@H](O)[C@@H](NC(=O)c2ccccc2)[C@H]([C@H](O)[C@H](O)CO)O1`, the result in assay [2] was inactive. Also, the outcome in assay [1] was Active. For the compound `CCCC(=O)N[C@H]1[C@H]([C@H](O)[C@H](O)CO)O[C@](OC)(C(=O)O)C[C@@H]1O`, the result in assay [2] and in assay [1] was inactive. In the case of `CC(=O)N[C@H]1[C@H]([C@@H](O)[C@@H](O)CO)O[C@@](O)(C(=O)O)C[C@@H]1O`, the Activity entry in assay [2] is “Dose-dependent effect”. In assay [1], the outcome was Active.
